# ADAM17 inh: ADAM17 inhibition, QFRET primary screen | recombinant ADAM17, EDANS/DABCYL FRET peptide cleavage | inhibition, % at 6.95 µM | actives 0.83% (n = 370,000) | AID 720648;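 active means inhibition above the mean of compounds lying between control limits plus 3 SD, set per campaign, cut at about 8.5% in these data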
# Target sequence (P78536 215-824 limits assumed): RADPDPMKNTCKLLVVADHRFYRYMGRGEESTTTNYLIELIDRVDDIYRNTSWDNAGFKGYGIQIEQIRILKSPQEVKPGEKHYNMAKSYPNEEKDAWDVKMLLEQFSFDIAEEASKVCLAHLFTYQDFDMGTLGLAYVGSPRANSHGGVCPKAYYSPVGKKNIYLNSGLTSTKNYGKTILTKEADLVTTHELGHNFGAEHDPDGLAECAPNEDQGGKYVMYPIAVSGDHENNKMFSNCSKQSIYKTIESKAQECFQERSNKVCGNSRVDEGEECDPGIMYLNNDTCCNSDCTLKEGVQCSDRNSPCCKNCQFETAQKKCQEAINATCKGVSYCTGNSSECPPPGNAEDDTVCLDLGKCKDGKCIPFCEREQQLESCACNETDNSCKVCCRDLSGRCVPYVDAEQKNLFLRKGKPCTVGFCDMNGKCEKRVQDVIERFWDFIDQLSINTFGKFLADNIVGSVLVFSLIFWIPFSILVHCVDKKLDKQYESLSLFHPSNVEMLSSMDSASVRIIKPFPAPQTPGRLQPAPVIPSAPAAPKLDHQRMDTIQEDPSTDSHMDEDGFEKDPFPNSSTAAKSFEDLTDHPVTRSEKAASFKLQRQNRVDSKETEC
# FAS-TE inh: FAS thioesterase (human) inhibition | P49327 | recombinant FAS-TE, OMFH fluorogenic substrate, fluorescence endpoint | inhibition, % at 15 µM | actives 0.67% (n = 360,000) | AID 602261;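 active means compounds whose normalised, plate-corrected inhibition of enzyme fluorescence in the single-dose primary screen is 50% or more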
# Arr AP2 block: blocks beta-arrestin peptide binding to AP2 adaptin; FITC-arrestin peptide / GST-AP2 beads, flow cytometry; AP2 beta2 appendage carries R879A mutation; inhibition, % at 10 µM; actives 0.31% (n = 340,000);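 active means inhibition above a set limit, near 3 SD of compounds lacking own fluorescence, cut at about 54% in these data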
#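 System: GST-AP2 R879A glutathione beads; medium: PBS, Tween 20 0.05%, BSA 0.1%; reagent: fluorescein-tagged arrestin peptide at 50 nM final; schedule: pre-incubation 12 min, peptide binding 1 h, room temperature; detection: flow cytometry, FL1 (488/535 nm); read-out: inhibition as reduced fluorescein signal on beads, percent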
# ADAM10 inh: ADAM10 inhibition, QFRET primary screen | recombinant ADAM10, EDANS/DABCYL FRET peptide cleavage, 3 h | inhibition, % at 7 µM | actives 0.62% (n = 370,000) | AID 720582;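 active means inhibition above a per-campaign cutoff equal to the mean of compounds falling between control-based bounds plus 3 SD, cut at about 20% in these data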
# CaV13 ICDI inh: Primary screen for inhibitors of IQ motif and Ca2+-dependent inactivation inhibitor domain binding in CACNA1D, Förster resonance energy transfer in living cells, …. inhibition, % at 12.3 µM. actives 0.098% (n = 340,000). HEK cells, CFP/YFP FRET ICDI-IQ, plate reader, 10 min; percent FRET-ratio fall versus neutral wells. AID 743397;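 active means mean replicate inhibition of at least 30% and at least 1% of replicates passing that level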
# CendR NRP1 mod: alters CendR peptide binding to human NRP-1. O14786. FAM-RPARPAR peptide binding to NRP-1, fluorescence polarization. inhibition, % at 25 µM. actives 0.85% (n = 360,000);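 active means inhibition or corrected inhibition above about 18%, plus a signal ratio from 0.5 to 1.5, limit read from the data, passing the limit was not always enough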
# Numbers stand for hits; n = inactive; x = no result shown. Sampled rows, rich in hits. Any-hit rate of the full collection: about 2.9%.
SMILES,ADAM17 inh,FAS-TE inh,Arr AP2 block,ADAM10 inh,CaV13 ICDI inh,CendR NRP1 mod
Cc1ccccc1S(=O)(=O)Cc1ccc(C(=O)NCc2cccnc2)o1,n,n,n,n,n,49
COc1ccc(N2CCN(C(=O)CSc3nc4[nH]ncc4c(=O)n3-c3ccc(Br)cc3)CC2)cc1,n,n,n,n,n,n
Cc1ccsc1/C=N/NC(=O)C(=O)NCC(C)C,n,n,n,n,n,32.1
CC(C)C[C@@H](C)C(=O)N(Cc1ccccc1)c1ccccc1,n,n,n,n,n,32.0
CCCCNC(=O)C1(C(=O)c2ccc(OC)cc2)CC(c2ccccn2)=NO1 (stereo not given),n,x,x,n,x,x
Cc1cccnc1NC(=O)CN1C(=O)NC(C)(c2ccc3ccccc3c2)C1=O (stereo not given),n,n,n,n,x,27.9
O=C(c1ccc(Cl)s1)N1CCN(S(=O)(=O)c2ccc(Cl)cc2)CC1,n,n,n,n,n,n
COc1ccc(NC(=S)N(CCN2CCOCC2)Cc2ccccc2F)cc1,n,n,n,n,n,24
CCN(CC)CCNC(=O)c1ccc(NC(=O)c2cccc(S(=O)(=O)N3c4ccccc4CC3C)c2)cc1 (stereo not given),n,n,n,n,n,30
COc1ccc2nc(C)cc(Nc3ccc(C(=O)O)cc3)c2c1,x,n,n,x,x,n
CN1CCN(c2ccc([N+](=O)[O-])cc2S(=O)(=O)N2CCOCC2)CC1,n,n,n,n,n,n
C=CCN1C(=O)[C@@H](CC(=O)NCCCOC)[C@]2(C(=O)OC)CCCCC=C12,n,x,x,n,x,x
Cc1ccc(NNS(=O)(=O)c2ccc(C)cc2)cc1,n,n,n,n,n,28.1
CCCCNC(=O)CSc1nc2ccc(C)cc2[nH]1,n,n,n,n,n,34.7
CC1(C2CCC3C4CCC5CC6(CCC5(C)C4C(=O)CC32C)OCCO6)OCCO1 (stereo not given),n,n,n,n,n,n
Cn1cnc2cc(NC(=O)c3ccco3)ccc21,n,n,n,n,n,24
COc1ccc(-c2cc(CNc3nc4cc(-c5ccccc5C)sc4c(=O)n3C)on2)cc1,n,n,x,n,n,n
CCN1C(=O)C(=O)c2cc(C)ccc21,n,n,n,n,n,34
CCCCNC(=O)C(=O)NCc1ccncc1,n,n,n,n,n,n
Cc1ccc(NC=C(S(=O)(=O)c2ccccc2)S(=O)(=O)c2ccccc2)cc1,n,n,n,n,n,29
O=C(CCSc1nnc2ccccn12)Nc1ccc2c(c1)OCO2,n,n,n,n,n,22.6
CCN(CC)Cc1c(O)c(Cl)cc2c(C)cc(=O)oc12,n,n,n,n,35.3,n
COc1cccc(C(=O)N2N=C(c3ccccc3)CC2(O)C(F)(F)F)c1 (stereo not given),n,n,n,n,n,27
CC1CCc2[nH]c3ccc(C(=O)NCCCOC(C)C)cc3c2C1 (stereo not given),n,n,n,n,n,35
O=c1c2cn[nH]c2nc(SCc2ccccc2F)n1-c1ccc(Br)cc1,n,n,n,n,n,25.5
SMILES,ADAM17 inh,FAS-TE inh,Arr AP2 block,ADAM10 inh,CaV13 ICDI inh,CendR NRP1 mod
COC(=O)c1cnc(Oc2ccc(NC(=O)NC(=O)c3ccccc3Cl)cc2)cc1C(F)(F)F,n,n,n,n,n,29
N#CCC(=O)Nc1ccc(C(=O)OCC(=O)N=c2sccn2Cc2ccccc2Cl)cc1,n,n,n,n,n,n
CC1C(=O)Nc2ccc(S(=O)(=O)NCCc3ccc(Cl)cc3)cc2NC1=O (stereo not given),n,n,n,n,n,24
CCOC(=O)C1=CC[C@@H](c2ccccc2)N(S(=O)(=O)c2ccc(C)cc2)[C@@H]1C#N,n,x,x,n,n,n
O=C(Nc1ccc2c(c1)OCO2)O[C@@H]1C[C@H]2CCC(=O)N3CC[C@@H](C1)[C@@H]23,n,n,n,n,n,20.6
CCc1nc(OCC(=O)c2ccccc2)c(C#N)c2c1COC(C)(C)C2,n,n,n,n,n,19
COC(=O)C1CN(Cc2cn(CCOC(C)=O)nn2)CCS(=O)(=O)N1Cc1ccc(F)cc1 (stereo not given),n,x,x,n,x,x
